Laboratory results taken from ChEMBL document CHEMBL1132224, “Synthesis and in vitro multidrug resistance modulating activity of a series of dihydrobenzopyrans and tetrahydroquinolines” (J Med Chem, 1999).

Assays:
[1] = system: CCRF-CEM; experiment: The compound was tested for inhibition of P-glycoprotein mediated daunomycin efflux in multidrug resistant CCRF-CEM vcr1000 cells.; assay type: functional, cell-based; settings: Homo sapiens
In short: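 Vincristine-selected CCRF-CEM vcr1000 T-lymphoblasts grown in RPMI1640 with 10% FCS, selecting agent removed at least 1 week before use. Cells at 1 × 10^6/mL preloaded with 3.2 µM daunomycin (final) for 30 min at 37 °C, pelleted, then resuspended in 37 °C medium with modulator (eight concentrations, 1:2.5 dilutions, 3 nM–500 µM range). Samples taken at 0, 60, 120, 180 and 240 s into ice-cold stop medium containing verapamil (10 µg/mL final). An exponential fit gives the first-order rate constant (Vmax/Km) as the slope at time zero. Efflux in parental CCRF-CEM cells, set to equal initial fluorescence, is subtracted as passive diffusion. EC50 comes from Vmax/Km versus concentration, as mean ± SD of at least three independent experiments.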

[2] = Partition coefficient (logP); assay type: physicochemical; settings: octanol/water
In short: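 Computed, not measured: fragmentation method of Ghose et al. on a topological basis. Structures built and minimized with the MM2 force field. Conformation-independent log P values.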

[3] = Lipophilicity (log kw value) was determined; assay type: physicochemical; settings: reversed-phase HPLC, methanol/buffer pH 7.4
In short: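 Reversed-phase HPLC on an RP-8 column (5 µm), eluent methanol/aqueous phase adjusted to pH 7.4 with 1/60 M Soerensen buffer, detection at 254 nm. log k′ measured at 70%, 60% and 50% methanol, then extrapolated to 0% methanol by linear regression to give log kw.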

Structure (SMILES) | EC50 [1] [µM] | logP [2] | Log kw [3]
CC(C)(C)OC(=O)CN(Cc1ccccc1)[C@H]1c2cc(C#N)ccc2OC(C)(C)[C@@H]1O | 2.43 | 3.76 | –
CN[C@H]1c2cc(C#N)ccc2OC(C)(C)[C@@H]1O | 1430 | 1.24 | –
Cc1ccc(C(=O)N2c3ccccc3[C@H](N3CCN(Cc4ccccc4)CC3)[C@@H](O)[C@@H]2C)cc1 | 0.43 | 4.51 | 6.1
CC1(C)Oc2ccc(C#N)cc2[C@H](N2CCN(Cc3ccccc3)CC2)[C@H]1O | 0.64 | 3.11 | 5.53
Cc1ccc(C(=O)O[C@H]2[C@H](C)Nc3ccccc3[C@@H]2N2CCCC2)cc1 | 5.64 | 3.92 | 5.47
CC1(C)Oc2ccc(C#N)cc2[C@H](NCc2ccccc2)[C@H]1O | 59.1 | 3.12 | 4.35
Cc1ccc(C(=O)N2c3ccccc3[C@H](N3CCCC3)[C@@H](O)[C@@H]2C)cc1 | 7.98 | 3.34 | 4.2
CC(C)(C)OC(=O)CN[C@H]1c2cc(C#N)ccc2OC(C)(C)[C@@H]1O | 46.8 | 1.79 | –
Cc1ccc(C(=O)N2c3ccccc3[C@H](NCc3ccccc3)[C@@H](O)[C@@H]2C)cc1 | 3.26 | 4.52 | 5.38
CCN(CC)CCCC(C)N[C@H]1c2ccccc2N[C@@H](C)[C@@H]1OC(=O)c1ccc(C)cc1 (stereo partly drawn) | 0.34 | 4.78 | –
CCN(CC)CCCC(C)N[C@H]1c2ccccc2N(C(=O)c2ccc(C)cc2)[C@@H](C)[C@@H]1O (stereo partly drawn) | 1.96 | 4.2 | –
